Source: ChEMBL document CHEMBL1122206, “Use of adenine nucleotide derivatives to assess the potential of exo-active-site-directed reagents as species- or isozyme-specific enzyme inactivators. 5. Interactions of adenosine 5'-triphosphate derivatives with rat pyruvate kinases, Escherichia coli thymidine kinase, and yeast and rat …” (1982)

Tests used:
[1] = target: T1, Hexokinase-2 (Rattus norvegicus) (UniProt P27881); assay: Substrate activity against Rat hexokinase II as 1:1 Mg complex at 5.0 mM
T1 sequence (whole entry): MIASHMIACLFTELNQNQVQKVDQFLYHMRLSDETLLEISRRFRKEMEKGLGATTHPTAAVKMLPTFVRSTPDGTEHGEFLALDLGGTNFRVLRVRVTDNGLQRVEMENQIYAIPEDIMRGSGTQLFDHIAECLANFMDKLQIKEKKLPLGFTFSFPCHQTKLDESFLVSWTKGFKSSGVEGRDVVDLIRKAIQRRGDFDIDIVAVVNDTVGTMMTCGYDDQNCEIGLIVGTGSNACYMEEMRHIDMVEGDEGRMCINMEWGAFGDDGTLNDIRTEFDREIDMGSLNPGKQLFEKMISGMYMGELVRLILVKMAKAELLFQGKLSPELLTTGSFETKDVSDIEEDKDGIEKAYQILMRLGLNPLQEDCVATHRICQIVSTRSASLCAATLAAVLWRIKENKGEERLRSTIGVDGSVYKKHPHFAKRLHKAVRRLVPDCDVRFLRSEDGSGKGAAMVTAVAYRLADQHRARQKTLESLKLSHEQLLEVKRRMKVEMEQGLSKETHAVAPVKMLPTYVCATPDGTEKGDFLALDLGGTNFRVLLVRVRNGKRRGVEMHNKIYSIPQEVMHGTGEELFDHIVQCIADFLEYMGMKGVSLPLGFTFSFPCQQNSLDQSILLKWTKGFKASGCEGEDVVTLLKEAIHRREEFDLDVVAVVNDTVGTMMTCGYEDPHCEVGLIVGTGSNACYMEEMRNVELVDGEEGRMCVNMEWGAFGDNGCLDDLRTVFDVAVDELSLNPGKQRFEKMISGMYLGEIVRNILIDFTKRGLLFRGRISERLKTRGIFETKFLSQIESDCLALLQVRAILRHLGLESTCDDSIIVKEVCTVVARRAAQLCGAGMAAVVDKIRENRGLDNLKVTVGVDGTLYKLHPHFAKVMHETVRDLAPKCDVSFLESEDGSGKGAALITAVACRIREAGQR
Procedure, shortened: (§1)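 Hexokinase activity read at 22 °C as A340 change, coupled to glucose-6-phosphate dehydrogenase, in 0.05 M Tris-HCl pH 7.6 with 6.6 mM MgCl2, 10 mM α-D-glucose and 0.93 mM NADP. Donor was 5.0 mM MgATP derivative (1:1 Mg complex) in place of ATP. Yeast HK was isoelectric-focused. Rat HK I and III came from electrofocused liver extract, HK II from dialysed muscle extract.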

[2] = target: T2, Hexokinase-3 (Rattus norvegicus) (UniProt P27926); assay: Substrate activity for rat hexokinase III as 1:1 Mg complex at 5.0 mM; procedure, shortened: as §1
T2 sequence (whole entry): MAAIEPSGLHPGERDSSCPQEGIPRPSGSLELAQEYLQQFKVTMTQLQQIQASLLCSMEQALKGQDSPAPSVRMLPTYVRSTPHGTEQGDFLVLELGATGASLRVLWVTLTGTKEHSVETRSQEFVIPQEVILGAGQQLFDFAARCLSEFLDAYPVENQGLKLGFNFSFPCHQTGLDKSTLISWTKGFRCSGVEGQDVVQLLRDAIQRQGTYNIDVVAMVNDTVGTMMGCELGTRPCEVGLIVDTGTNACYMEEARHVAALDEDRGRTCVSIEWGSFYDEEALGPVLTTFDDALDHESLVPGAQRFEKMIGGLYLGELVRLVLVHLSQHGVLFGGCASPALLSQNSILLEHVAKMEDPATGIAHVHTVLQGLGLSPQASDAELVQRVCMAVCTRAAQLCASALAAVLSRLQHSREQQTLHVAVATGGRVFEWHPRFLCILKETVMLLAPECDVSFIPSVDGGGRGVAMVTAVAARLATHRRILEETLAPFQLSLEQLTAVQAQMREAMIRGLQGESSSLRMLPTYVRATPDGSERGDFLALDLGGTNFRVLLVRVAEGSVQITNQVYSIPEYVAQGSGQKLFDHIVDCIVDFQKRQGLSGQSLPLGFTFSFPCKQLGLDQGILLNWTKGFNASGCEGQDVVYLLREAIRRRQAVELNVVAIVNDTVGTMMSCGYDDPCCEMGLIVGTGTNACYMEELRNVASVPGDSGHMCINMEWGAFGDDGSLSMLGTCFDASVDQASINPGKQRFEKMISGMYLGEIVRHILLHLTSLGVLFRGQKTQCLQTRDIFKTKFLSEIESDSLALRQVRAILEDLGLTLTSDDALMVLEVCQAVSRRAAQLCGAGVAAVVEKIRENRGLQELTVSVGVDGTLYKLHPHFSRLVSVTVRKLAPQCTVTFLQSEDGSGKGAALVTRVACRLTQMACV

Saccharomyces cerevisiae = assay: Substrate activity against yeast hexokinase as 1:1 Mg complexes at 5.0 mM; procedure, shortened: as §1
[3] = Tested for the velocity of 2.8 mM compound relative to that of 2.8 mM MgATP in the assay
Procedure, shortened: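 E. coli TK substrate test. 0.5 h after adding inhibitor, the mixture was diluted to 2.8 mM derivative in thymidine assay medium without ATP and with 1.42 mM MnCl2. Incubated 15 min at 37 °C, in the linear range. [14C]TMP formed was compared with that from 2.8 mM ATP under the same conditions.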

[4] = Substrate concentration for half maximal velocity was reported for yeast hexokinase
Procedure, shortened: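 Coupled glucose-6-phosphate dehydrogenase/NADP assay: A340 rate at 22 °C in 0.05 M Tris-HCl pH 7.6 with 6.6 mM MgCl2, 10 mM α-D-glucose and 0.93 mM NADP, nucleotide varied. KM was taken from linear double-reciprocal plots. Rat HK I and III came from electrofocused, dialysed liver extract, HK II from dialysed muscle extract, and yeast HK was isoelectric-focused.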

[5] = Compound was tested for substrate constants with yeast hexokinase. Maximal velocity Vmax was reported
Procedure, shortened: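 Hexokinase KM and Vmax taken from linear double-reciprocal plots of initial velocity vs. nucleotide level. Assays at 22 °C, coupled to glucose-6-phosphate dehydrogenase (A340), in 0.05 M Tris-HCl pH 7.6 with 6.6 mM MgCl2, 10 mM glucose and 0.93 mM NADP. Yeast HK was isoelectric-focused. Rat HK I and III came from liver, HK II from muscle (male Sprague-Dawley).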

[6] = target: T2, Hexokinase-3 (Rattus norvegicus); assay: Time dependent inhibition of Hexokinase type III activity after 6 h, at 22 degrees celsius, at 5 mM
[7] = target: Thymidine kinase (Escherichia coli) (UniProt P23331); assay: Compound was tested for the loss of thymidine kinase activity from Escherichia coli after 6 hr at 0 degrees C at 10 mM
Thymidine kinase (Escherichia coli), sequence (P23331 whole entry, looked up): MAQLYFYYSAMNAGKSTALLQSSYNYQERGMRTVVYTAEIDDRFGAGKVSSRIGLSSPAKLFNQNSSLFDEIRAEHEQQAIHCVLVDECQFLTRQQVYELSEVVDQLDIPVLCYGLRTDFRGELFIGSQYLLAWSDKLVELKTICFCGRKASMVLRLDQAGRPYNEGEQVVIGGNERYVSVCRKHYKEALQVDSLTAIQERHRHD

`Nc1ncnc2c1ncn2[C@@H]1O[C@H](COP(=O)(O)OP(=O)(O)OP(=O)(O)O)[C@@H](O)[C@H]1O` gave a Relative velocity [1] of 1, a Relative velocity [2] of 1 and a Relative velocity (Saccharomyces cerevisiae) of 1. For the same compound, the Velocity [3] was 100%, the Km [4] was 130 µM and the Vmax [5] was 100%. It also gave an inhibition [6] of 0% and an inhibition [7] of 0%.
